# PPC-1+TRAIL kill: compounds killing PPC-1 cancer cells with TRAIL present, primary screen, TRAIL potentiator project, ATPLite luminescence, uHTS; PPC-1 cells + TRAIL, ATPLite viability luminescence; cell killing (% activity), % at 4 µM or 5 µM; 0.41% of 220,000 active; AID 1443, 2008;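 active = cell killing above 50% in the first pass at 4 µM, then a duplicate retest at 5 µM averaging 50% or more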;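 note: plate controls were cells with TRAIL plus DMSO for no effect and medium-only wells lacking cells for full effect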
# FLuc act counter: FLuc activators, initial screening, artefact control for FLuc-dependent activation tests, biochemical, ATPlite luminescence; activation factor at 10 µM; Luciferin 4-monooxygenase (Photinus pyralis), P08659; 200,000 tested, under 10 active; ATPlite luciferase biochemical, 10 min; 0 = ATP-free wells, 1 = DMSO control;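 active = luciferase activation factor, scaled between plate controls, of at least 2 with compound at 10 µM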
# Target sequence (P08659 whole entry, looked up): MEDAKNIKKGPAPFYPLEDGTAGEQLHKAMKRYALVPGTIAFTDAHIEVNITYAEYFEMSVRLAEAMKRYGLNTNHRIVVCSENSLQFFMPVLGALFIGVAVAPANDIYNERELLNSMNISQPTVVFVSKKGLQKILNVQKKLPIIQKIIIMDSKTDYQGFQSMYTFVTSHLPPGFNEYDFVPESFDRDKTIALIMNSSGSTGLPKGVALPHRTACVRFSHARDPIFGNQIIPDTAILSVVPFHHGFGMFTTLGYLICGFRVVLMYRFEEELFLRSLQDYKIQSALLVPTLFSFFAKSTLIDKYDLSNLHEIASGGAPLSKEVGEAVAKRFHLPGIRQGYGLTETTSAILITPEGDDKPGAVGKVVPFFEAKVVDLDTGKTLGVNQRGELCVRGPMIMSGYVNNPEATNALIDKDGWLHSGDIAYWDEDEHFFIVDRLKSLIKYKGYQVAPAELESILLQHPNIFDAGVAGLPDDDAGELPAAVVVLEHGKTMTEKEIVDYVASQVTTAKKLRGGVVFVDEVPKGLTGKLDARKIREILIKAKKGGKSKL
#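 Assay system – cell-free luciferase reagent · Medium – PBS-based ATP solution · Dosing – test compounds dosed from 2 mM stocks in 100% DMSO · Timing – 10 min, room temperature · Technique – light output (luminescence) · Measure – luminescence gain marking luciferase activators · Controls – No-ATP low control, compound-free enzyme-plus-ATP high control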
# TRAIL sens C8: viability loss with TRAIL in NB7+C8 cells, primary screen, TRAIL sensitizer project, cell-based, ATPlite luminescence | inhibition (viability loss, TRAIL sensitization), % at 10 µM | 1% of 360,000 active | AID 624354, 2012;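 active = compounds causing at least 50% loss of cell viability in the single-dose screen, relative to plate controls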
# FLuc inhib CS: firefly luciferase enzyme inhibitors, primary screen, artefact control for luciferase-based inhibitor screens, biochemical, luminescence, ATPLite; Luciferin 4-monooxygenase (Photinus pyralis), P08659; inhibition, % at 10 µM; 10 min; 1.5% of 200,000 active;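 active = inhibition above about 50% when tested at 10 µM, limit read from the data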
# * marks the source's active call; other numbers are inactive results; . = not tested or not shown. In the library only some 1.6% were active in any assay of this set; here they are far more common.
SMILES,PPC-1+TRAIL kill,FLuc act counter,TRAIL sens C8,FLuc inhib CS
COc1ccccc1N1CCN(CCN2C(=O)C3CCCCN3C2=O)CC1 (centres undefined),.,.,-13,.
Cc1cc(C(F)(F)F)c(C#N)c(SCC(=O)Nc2nc3ccccc3s2)n1,11,0.9,44,5
Cc1ccc2sc(N(CCCN(C)C)C(=O)CCS(=O)(=O)c3ccccc3)nc2c1C,.,.,51*,.
CSCCNC(=O)c1ccc(C(C)(C)C)cc1,41,0.3,20,74*
COc1ccc(C(O)c2cnc(C)n2Cc2ccccc2)cc1 (centres undefined),.,.,-3,.
CC(C)c1ccc(NC(=O)Nc2nc(C(C)N)cs2)cc1 (centres undefined),.,.,1,.
Cn1c(=N)n(CC(=O)O)c2ccccc21,1,1,-1,0
C#CC(=O)CC1(CN(Cc2ccccc2)C(=O)OC(C)(C)C)CCCCC1,.,.,94*,.
Cc1ccc(-c2cc(C(=O)N/N=C/c3ccc([N+](=O)[O-])o3)c3ccccc3n2)o1,.,.,68*,.
Cc1ccn2c(=O)nc(SCC(=O)NCCc3ccccc3)nc2c1,.,.,-11,.
CC(C)COC(=O)N1CCN(S(=O)(=O)c2ccc3c(c2)CCC3)CC1,.,.,-1,.
Cc1onc(-c2c(Cl)cccc2Cl)c1C(=O)N=C(N)N1CC(C)OC(C)C1 (centres undefined),-19,.,4,.
Cc1c(Cl)cccc1Nc1nc(N)nc(CSc2ncccn2)n1,-10,1,91*,-4
C[C@@H]1C(=O)N(c2ccccc2)[C@@H]1c1ccncc1,.,.,14,.
Cc1ccc(CNc2nc3ccccc3n2C)cc1,.,.,58*,.
Cn1c(=O)[nH]c(=O)c2c1nc(SCC(O)CCl)n2Cc1ccccc1 (centres undefined),.,.,3,.
CCC(C)n1c(/C=C/c2ccccc2)nc2ccccc21 (centres undefined),12,0.6,11,36
O=C(O)c1ccc(CN2C(=O)c3cccc4c([N+](=O)[O-])ccc(c34)C2=O)cc1,.,.,58*,.
Cc1noc(C)c1COc1ccc(C(=O)N2CCCC(C(F)(F)F)C2)cc1 (centres undefined),.,.,2,.
CC(/C=N/Nc1nc2ccccc2[nH]1)=C\c1ccccc1,19,0.3,38,72*
CCC(=O)n1nc(-c2ccc(Cl)cc2)nc1N,0,1.1,0,-5
CC(C)C(=O)Nc1ccc(NC(=O)c2ccccn2)cn1,20,0.3,48*,67*
CCc1ccc(-c2cc3c(=O)n(CC(=O)NCCCN4CCC(Cc5ccccc5)CC4)nc(C)n3n2)cc1,.,.,91*,.
CSCC[C@H](NC(=O)[C@@H]1Cc2ccccc2CN1)C(=O)Nc1ccc2c(c1)OCCO2,.,.,-23,.
Cc1cc(C)c(C)c(S(=O)(=O)N2CCN(CC(=O)c3c(N)n(Cc4ccccc4)c(=O)n(C)c3=O)CC2)c1C,20,1,61*,-1
SMILES,PPC-1+TRAIL kill,FLuc act counter,TRAIL sens C8,FLuc inhib CS
Clc1ccc2nc(-c3ccccc3)cn2c1,.,.,63*,.
COc1cccc(-n2c(SCC(=O)N3CCc4ccccc43)nnc2-c2c[nH]c3ccccc23)c1,6,1,59*,-3
Cc1ccc(S(=O)(=O)N(C)/N=C2/C(=O)N(CC(=O)O)c3ccccc32)cc1,.,.,-10,.
COCCn1c(C)cc(C2=NNC(=Nc3ccccc3)SC2)c1C,22,0.1,37,88*
COc1ccc(-n2cc(C(=O)c3ccccc3O)cn2)cc1,16,0.3,50*,66*
COc1cc(SC)ccc1C(=O)Nc1cccc(C)n1,.,0.3,43,70*
CCc1ccc(C(=O)COC(=O)c2cccnc2Cl)cc1,8,0.1,-4,91*
Cc1cc(C)c(S(=O)(=O)N2CCCCC2CCNC(=O)C(=O)NC2CC2)c(C)c1 (centres undefined),.,.,26,.
CC1C(=O)N2CCCc3cc(NC(=O)C4CC4)cc1c32 (centres undefined),.,.,-2,.
O=C(NCCN1CCOCC1)C(=O)NCC1OCCCN1S(=O)(=O)c1cc(F)ccc1F (centres undefined),.,.,8,.
Cc1ccsc1/C=N/Nc1ccc(C(=O)O)cc1,.,.,8,.
O=C(Nc1nnc(-c2ccc(Br)cc2)o1)c1ccco1,.,.,54*,.
CC1(C(=O)NCc2cccc(Cl)c2)Cc2c(-c3ccc4c(c3)OCO4)ccnc2O1 (centres undefined),.,.,27,.
CCN1C(=O)[C@H]2[C@@H](c3ccc(OC)cc3)N[C@]3(CCCN(Cc4ccc(OC)cc4)C3=O)[C@H]2C1=O,.,.,-21,.
Cc1nn(CC(=O)NCCCN2CCC(Cc3ccccc3)CC2)c(=O)c2cc(-c3ccccc3)nn12,.,.,23,.
O=C1C(N2CCOCC2)=C(n2nnc3ccccc32)C(=O)c2ccccc21,35,1,94*,3
O=c1[nH]cnc2c1ncn2[C@@H]1C[C@@H](O)[C@H](CO)O1,.,.,-18,.
